A short description of data set [1]: Half life in human liver microsomes in presence of NADPH by LC-MS/MS analysis. The class given is ADME, microsome. In general terms: Liver microsomes are vesicles of endoplasmic reticulum, rich in cytochrome P450 enzymes.
A short description of data set [2]: Intrinsic clearance in human liver microsomes assessed per mg protein in presence of NADPH by LC-MS/MS analysis. The class given is ADME, microsome. The following applies: read-out: CLH.
Data set [3] in a line: Half life in mouse liver microsomes in presence of NADPH by LC-MS/MS analysis. Format: ADME, microsome.
Data set [4] in a line: Intrinsic clearance in mouse liver microsomes assessed per mg protein in presence of NADPH by LC-MS/MS analysis. Format: ADME, microsome. The note with it: read-out: CLH.
For data set [5], the system named is Mus musculus. Description: Protection against TNFalpha-induced multiorgan damage in C57BL/6J mouse assessed as inhibition of TNFalpha-induced increase in IL-1beta level at 6 mg/kg, ip administered as single dose 17 mins before TNFalpha injection measured 12 hrs post TNFalpha injection. The class given is functional, organism-based. The method, boiled down:
(§1)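 C57BL/6 mice given mTNFα IV, then a single 6 mg/kg IP compound dose 17 min before TNFα. Blood taken 12 h after TNFα for mIL-6 and mIL-1β.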

Data set [6] has as its target Indoleamine 2,3-dioxygenase 1 (Homo sapiens, UniProt P14902). In words: Inhibition of recombinant human IDO expressed in Escherichia coli assessed as reduction in kynurenine production at 200 uM using L-tryptophan as substrate after 3 hrs by methylene blue dye based assay. A digest of the protocol:
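Reaction mix: 50 mM MES pH 6.5, 20 mM ascorbate, 2250 U/mL catalase, 10 μM methylene blue, 200 μM L-Trp, 100 nM recombinant IDO, 200 μM compound or DMSO. Incubated 37 °C for 3 h; kynurenine colour read at 321 nm.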

For data set [7], the system named is Mus musculus. In words: Protection against TNFalpha-induced mortality in C57BL/6J mouse assessed as survival rate at 6 mg/kg, ip administered as single dose 17 mins before TNFalpha injection measured every 30 mins up to 60 hrs post TNFalpha injection (reference value: 50%). The class given is functional.
Data set [8] deals with Mus musculus. Description: Protection against TNFalpha-induced multiorgan damage in C57BL/6J mouse assessed as inhibition of TNFalpha-induced increase in IL-6 level at 6 mg/kg, ip administered as single dose 17 mins before TNFalpha injection measured 12 hrs post TNFalpha injection. Format: functional, organism-based. The method, boiled down: as §1
In data set [9] the target is Receptor-interacting serine/threonine-protein kinase 3 (Homo sapiens) (UniProt Q9Y572). Description: Inhibition of full length recombinant human N-terminal GST-tagged RIP3 expressed in baculovirus infected sf9 cells at 10 uM using MBP as substrate preincubated for 15 mins followed by MBP/ATP mixture addition measured after 90 mins by ADP-Glo kinase assay. In general terms: ADP-Glo first removes unused ATP, then detects ADP through luciferase.
Receptor-interacting serine/threonine-protein kinase 3 (Homo sapiens), sequence (Q9Y572 whole entry, looked up): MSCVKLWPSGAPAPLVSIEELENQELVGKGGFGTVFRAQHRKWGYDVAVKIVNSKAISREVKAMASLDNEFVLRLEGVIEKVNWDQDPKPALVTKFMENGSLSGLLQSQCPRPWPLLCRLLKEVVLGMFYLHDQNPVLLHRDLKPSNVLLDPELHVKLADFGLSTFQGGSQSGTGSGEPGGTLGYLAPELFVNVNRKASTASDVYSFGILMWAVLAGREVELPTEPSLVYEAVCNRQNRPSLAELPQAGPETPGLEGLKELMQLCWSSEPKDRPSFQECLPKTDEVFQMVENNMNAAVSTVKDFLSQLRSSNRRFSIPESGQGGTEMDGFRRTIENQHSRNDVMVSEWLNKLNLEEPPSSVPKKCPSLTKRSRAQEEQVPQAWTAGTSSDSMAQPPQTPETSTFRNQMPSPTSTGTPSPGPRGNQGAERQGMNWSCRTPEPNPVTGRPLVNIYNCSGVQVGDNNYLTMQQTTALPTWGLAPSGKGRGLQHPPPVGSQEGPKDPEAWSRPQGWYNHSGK

For data set [10], the target named is T1, Receptor-interacting serine/threonine-protein kinase 1 (Homo sapiens, UniProt Q13546).
T1 sequence (Q13546 whole entry): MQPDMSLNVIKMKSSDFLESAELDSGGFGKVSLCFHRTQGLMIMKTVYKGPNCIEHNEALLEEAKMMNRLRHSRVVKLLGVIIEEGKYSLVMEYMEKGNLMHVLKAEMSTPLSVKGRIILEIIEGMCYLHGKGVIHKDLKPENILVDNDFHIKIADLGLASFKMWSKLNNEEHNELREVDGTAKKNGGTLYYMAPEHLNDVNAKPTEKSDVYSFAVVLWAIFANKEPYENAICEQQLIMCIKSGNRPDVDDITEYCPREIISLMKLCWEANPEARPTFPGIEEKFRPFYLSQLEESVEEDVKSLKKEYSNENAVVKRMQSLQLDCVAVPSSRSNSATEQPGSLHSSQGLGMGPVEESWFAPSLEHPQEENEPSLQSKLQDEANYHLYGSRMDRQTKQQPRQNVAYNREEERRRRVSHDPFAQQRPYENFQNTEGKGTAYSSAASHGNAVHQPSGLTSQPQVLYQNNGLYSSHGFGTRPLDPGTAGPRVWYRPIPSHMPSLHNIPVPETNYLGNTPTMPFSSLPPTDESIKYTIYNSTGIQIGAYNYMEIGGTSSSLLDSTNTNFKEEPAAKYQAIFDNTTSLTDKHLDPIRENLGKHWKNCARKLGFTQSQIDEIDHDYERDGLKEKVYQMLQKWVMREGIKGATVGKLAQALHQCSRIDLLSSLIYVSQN
Description: Inhibition of recombinant GST-tagged RIP1 (unknown origin) after 4 hrs by ADP-Glo kinase assay.

pIC50: −log10 of the molar value. Activity calls are given as the source filed them.

Indoleamine 2,3-dioxygenase 1, sequence (P14902 whole entry): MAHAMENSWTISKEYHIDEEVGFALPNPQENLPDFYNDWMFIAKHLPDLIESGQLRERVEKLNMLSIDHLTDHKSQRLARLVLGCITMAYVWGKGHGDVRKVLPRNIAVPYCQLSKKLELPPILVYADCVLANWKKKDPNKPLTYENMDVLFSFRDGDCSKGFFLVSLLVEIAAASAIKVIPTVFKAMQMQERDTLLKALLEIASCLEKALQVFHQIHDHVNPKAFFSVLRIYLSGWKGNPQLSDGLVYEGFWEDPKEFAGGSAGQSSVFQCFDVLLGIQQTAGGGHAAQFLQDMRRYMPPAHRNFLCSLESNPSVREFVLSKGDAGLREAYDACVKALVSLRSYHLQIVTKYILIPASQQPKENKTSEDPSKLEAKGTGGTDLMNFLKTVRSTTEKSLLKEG

The half-life is the time needed for the level to fall by half in the phase considered. As to `CCC(C)(C)C(=O)N(O)Cc1ccc(F)cc1F`, the half-life in data set [1] came out at 198 min; in data set [3], 23.2 min. The microsomal CLint in [2] was determined as 3.5 µL/min/mg; in [4] it was 29.9 µL/min/mg.

Take `CCC(C)(C)C(=O)NCc1ccccc1`: the half-life in data set [1] was > 200 min.

On to `CCC(C)(C)C(=O)N(O)Cc1ccc(F)c(F)c1F`, for which the half-life in data set [1] is 52.9 min; in [3], 13.9 min. Moreover, the microsomal CLint in data set [2] is 13.1 µL/min/mg; in [4] it was 49.9 µL/min/mg.

As usually defined, the pIC50 is the negative decadic logarithm of the IC50, by convention in mol/L. On to `CN1C(=O)C(Cc2c[nH]c3ccccc23)NC1=S` (stereo not drawn) [NECROSTATIN], for which the inhibition entry in the data set with Mus musculus [5] and in the data set on Mus musculus [8] was “Active” in each case. Moreover, in [6], the “inhibition (INH)” value is on record as “Active”. The survival at 6 mg/kg in the data set on Mus musculus [7] was determined as 60%. In [9], the inhibition entry was “inactive”. Also, the negative logarithm of the IC50 (pIC50) in data set [10] was 6.12.

Regarding `CCC(C)(C)C(=O)N(O)Cc1cc(F)c(F)c(F)c1`, the values for the half-life in [1] and in data set [3] were 66 min and 7.89 min, respectively. For the same molecule, the results for the microsomal CLint in [2] and in data set [4] were 10.5 µL/min/mg and 87.8 µL/min/mg, respectively.

Take `CCC(C)(C)C(=O)NC(C)c1ccccc1` (stereo not drawn): the half-life in data set [1] is > 200 min.

Take `CCC(C)(C)C(=O)N(O)Cc1cc(F)cc(F)c1F`: the half-life in data set [1] is 66.6 min; in [3], 9.21 min. In addition, the microsomal CLint in data set [2] came out at 10.4 µL/min/mg; in [4], 75.3 µL/min/mg.

As for `CCC(C)(C)C(=O)NC(CO)c1ccccc1` (stereo not drawn), the half-life in data set [1] is > 200 min.

For the molecule `CCC(C)(C)C(=O)N(O)Cc1ccc(F)cc1`, the half-life in data set [1] is 178 min; in data set [3] it was 24.1 min. Besides, the values for the microsomal CLint in data set [2] and in [4] were 3.9 µL/min/mg and 28.8 µL/min/mg, respectively.

Regarding `CCC(C)(C)C(=O)N(O)Cc1ccc(F)c(F)c1`, the half-life in [1] worked out at 107 min; in [3], 11.3 min. Besides, the microsomal CLint in [2] is 6.5 µL/min/mg; in [4] it was 61.4 µL/min/mg.

Source of the values: ChEMBL document CHEMBL3992509, “Discovery of a Highly Potent, Selective, and Metabolically Stable Inhibitor of Receptor-Interacting Protein 1 (RIP1) for the Treatment of Systemic Inflammatory Response Syndrome” (J Med Chem, 2017).
